CHOP inh: blocks CHOP induction under ER stress. CHO-K1 CHOP-promoter luciferase, tunicamycin-induced, 15-18 h. inhibition, % at 10 µM. 220,000 compounds, 3.8% hits;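 active = compounds that reduced the stress-induced luciferase reporter signal by more than about 70% of percent inhibition, limit read from the data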
FXN GAA850 act: frataxin GAA850 promoter activation; 360,000 compounds, 0.56% hits; activation, % at 6 µM; HEK293 lucGAA850 FXN promoter luciferase reporter, 24 h; percent of 10 µM SAHA response;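 active = activation above the average of all compounds screened plus 3 SD, cutoff fixed separately per campaign, cut at about 7.5% in these data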
UPR XBP1 act: activators of adaptive arm of unfolded protein response (XBP1); activation, % at 20 µM; 330,000 compounds, 0.33% hits; CHO-XBP1 luciferase reporter, IRE1-XBP1 UPR activation, luminescence; percent of tunicamycin response, DMSO as zero; AID 463104;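 active = versus positive control, 20 µM dose yields 30% or more activation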
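Assay system: IRE1-XBP1 luciferase reporter CHO line. Input: 1000 cells/well. Buffer or medium: F12 with 10% serum. Doses: 20 µM, 1% DMSO. Times: overnight seeding at 37 °C, 6 h compound treatment at 37 °C. Technique: Steady-Glo luciferase glow luminescence, 10 min after reagent addition.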
CHOP UPR activ: activators of apoptotic arm of unfolded protein response (CHOP); activation, % at 10 µM; 330,000 compounds, 0.34% hits; AID 449763; CHO-CHOP luciferase reporter, UPR activation, luminescence; percent of tunicamycin response over DMSO baseline;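 active = at 10 µM dose, activation of 40% or more, normalized to positive control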
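System: CHO CHOP reporter cells. Amount: 500 cells per well. Buffer or medium: F12 medium, 10% FBS. Compound dosing: one dose, 10 µM in 0.5% DMSO. Incubation: 6 h compound exposure at 37 °C after overnight seeding. Technique: Steady-Glo luciferase luminescence. Benchmarks: tunicamycin and DMSO controls.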
Of the large screens only hits and unclear results are named; the others gave an inactive call. Shown is part of a subset that was picked to be rich in hits.

O=S(=O)(c1ccc(Cl)cc1)N1c2ccccc2Oc2nc3ccccc3nc21	none
COc1ccc(-c2cc(C(=O)Nc3c(C)nn(Cc4ccccc4)c3C)no2)cc1	CHOP inh 75.7
O=C(NCC1CCCCC1)c1ccc2nc([C@@H]3O[C@H](CO)[C@@H](O)[C@H]3O)[nH]c2c1	none (no result: CHOP inh, UPR XBP1 act, CHOP UPR activ)
CCOc1cc(C)c(S(=O)(=O)Nc2ccc(F)cc2)cc1C	CHOP inh 81
NNC(=O)CSc1cccc2cccnc12	none
O=C(Cn1nc(-c2ccccc2)ccc1=O)Nc1ccc(-n2cnnn2)cc1	none
O=C(CCNC(=O)c1ccc([N+](=O)[O-])cc1)Nc1cc(C(F)(F)F)ccc1N1CCOCC1	none (no result: CHOP inh, UPR XBP1 act, CHOP UPR activ)
CCc1nnc(N/N=C/c2cc(Br)c(O)cc2O)n1N	none (no result: CHOP inh)
CCS(=O)(=O)N1CCC(C(=O)NCc2ccc3c(c2)OCO3)CC1	none
CC(/C=N/NC(=O)NC1CCCCC1)=C\c1ccccc1	CHOP inh 85.8
Cc1ccc(NC(=O)c2cc(N3C(=O)C=CC3=O)ccc2Cl)cc1C	CHOP inh 104
CC(=O)Nc1cn(-c2ccccc2)nc1-c1ccccc1	none
CN(C)S(=O)(=O)c1cccc(C(=O)Nc2cc(Cl)cc(Cl)c2)c1	CHOP inh 71
CCN(CC)C(C)C(=O)N1c2ccccc2Sc2ccccc21 (centres undefined)	none (no result: FXN GAA850 act, UPR XBP1 act, CHOP UPR activ)
CNC(=O)C[C@H]1C(=O)N(C2CCCCC2)C[C@@H]1c1ccc(Br)cc1	none (no result: CHOP inh, UPR XBP1 act, CHOP UPR activ)
O=S(=O)(Nc1ccc(Cl)cc1)c1ccc(N2CCOCC2)c(NC(=S)NCCN2CCOCC2)c1	CHOP inh 81
Cc1ccc(S(=O)(=O)c2c(C)nn(C(C)(C)C)c2OC(=O)c2ccc(Br)o2)cc1	CHOP inh 72.2
Cc1nc(NC(=O)CC(C)C)sc1-c1csc(Nc2ccc(Cl)cc2)n1	CHOP inh 71
CCn1cnc2cc(NCc3ccc(OC)cc3)ccc21	none
CC1=NN(c2nc(-c3ccc(C)cc3)cs2)C(=O)C1N=Nc1ccc(C(N)=O)cc1 (centres undefined)	CHOP inh 107 (no result: UPR XBP1 act, CHOP UPR activ)
O=c1[nH]c(N/N=C/c2ccccc2Br)nnc1-c1ccccc1	none
CCN(CC)S(=O)(=O)c1ccc(Cl)c(NC(=O)c2ccccc2C)c1	none
OC[C@@H]1CN(Cc2ccc(F)cc2)C[C@H](n2cnc3c(N4CCN(c5ccccc5)CC4)ncnc32)O1	none (no result: CHOP inh, UPR XBP1 act, CHOP UPR activ)
CCCCCCCCNC(=O)CCNC(=O)c1ccc(C(C)(C)C)cc1	CHOP inh 93
O=C(NNC(=O)c1cc(-c2ccc(Cl)c(Cl)c2)nc2ccccc12)Nc1ccccc1	CHOP inh 89
COc1ccc(/C=N/N2CCN(C3c4ccccc4-c4ccccc43)CC2)cc1O	CHOP inh 91.7
Cc1ccc(-c2cc(C(=O)OCC(=O)Nc3ncc(C(F)(F)F)cc3Cl)c3ccccc3n2)cc1	CHOP inh 83
COc1cc(/C=C/c2cc(OC(C)=O)c3ccccc3n2)c(OC(C)=O)c([N+](=O)[O-])c1	CHOP inh 87
Oc1ccc(Br)cc1-c1cc(-c2ccccc2)n[nH]1	none
Cc1sc(NC(=O)Cn2[nH]c(=O)c3ccccc3c2=O)nc1-c1ccccc1	CHOP inh 88
Cc1cc(CC(C)C)n(-c2nc3ccccc3c(=O)n2OCc2ccccc2)n1	CHOP inh 73.9
CCOC(=O)C1=C(C)Nc2nnnn2C1c1ccccc1Cl (centres undefined)	none
CCCCn1c(=O)c(C(=O)N/N=C/c2ccc(F)cc2)c(O)c2ccccc21	none (no result: FXN GAA850 act)
Cc1csc(NC(=O)CSc2nnc(NC(=O)COc3ccc(Cl)cc3)s2)n1	CHOP inh 93.4
CCOC(=O)/C(C#N)=C/c1ccc(-c2ccsc2C(=O)OC)o1	CHOP inh 74.1
COc1cc(OC)cc(C(=O)Nc2cccc3cccnc23)c1	none (no result: CHOP inh)
COc1cc(/C=C(/C(=O)c2cccs2)c2nc3ccccc3[nH]2)ccc1O	none
O=C1c2ccccc2C2=Nc3ccccc3SC(c3cccc(F)c3)C12 (centres undefined)	CHOP inh 74
CC(C)c1ccc(NC(=O)C(=O)C2C(=O)Nc3ccccc32)cc1 (centres undefined)	CHOP inh 74.4
O=C(Nc1scc(-c2ccccc2)c1C(=O)O)c1ccccc1Cl	none (no result: CHOP inh)
O=c1[nH]c(/C(Cl)=C/c2c(F)cccc2Cl)nc2cc(Cl)ccc12	CHOP inh 78.8
CCOC(=O)C1=C(C)N(C)C(C)=C(C(=O)OCC)C1c1ccc(Cl)cc1	CHOP inh 80
O=C(Nc1c2c(nn1-c1ccccc1)CS(=O)(=O)C2)c1ccc(Br)o1	none (no result: CHOP inh, UPR XBP1 act, CHOP UPR activ)
FC(F)(F)c1cccc(NC(=S)NC2CCCC2)c1	none
Cc1cccc(CCNC(=O)c2cc(=O)[nH]c3ccc(Br)cc23)c1	CHOP inh 72.8 (no result: FXN GAA850 act)
CCC(CC)C(=O)N(C)c1c(C)nc2c(OCC3CCCCC3)cccn12	none (no result: CHOP inh, UPR XBP1 act, CHOP UPR activ)
O=C1O/C(=C/c2ccccc2)N=C1c1ccccc1	CHOP inh 87
CC(C)(C)CC(C)(C)NC(=S)NC1CCN(Cc2ccccc2)CC1	CHOP inh 71.2
CCCCOC(=O)C1=C(C)Nc2nnnn2C1c1ccccc1Cl (centres undefined)	CHOP inh 83.5
O=C(CSCc1ccccc1)N1CCN(c2cccc(C(F)(F)F)c2)CC1	CHOP inh 85
Cc1nc(N2CCCCC2)c2c(C)c(C(=O)Nc3cccc(C(F)(F)F)c3)sc2n1	none
CCc1nnc(NC(=O)c2cc(S(=O)(=O)N3CCOCC3)ccc2N2CCCCC2)s1	CHOP inh 72 (no result: UPR XBP1 act, CHOP UPR activ)
CCCCCCN1C[C@@H](n2cc(-c3ccc(F)cc3)nn2)[C@H](O)C[C@@H]1c1ccccc1	none (no result: CHOP inh, UPR XBP1 act, CHOP UPR activ)
C[C@@H]1CN([C@@H](C)CO)C(=O)CCCn2nncc2CO[C@@H]1CN(C)C(=O)Nc1ccc(N2CCN(C)CC2)cc1	none (no result: CHOP inh, UPR XBP1 act, CHOP UPR activ)
COc1ccc(OC)c(C(=O)CSc2nccc(-c3ccc(Br)cc3)n2)c1	CHOP inh 80
C=CCNC(=S)N/N=C/c1ccc(OCc2ccccc2Cl)cc1	CHOP inh 92
Cc1ccc(-c2noc(CSc3nnc(Cc4ccccc4)n3-c3ccc(Cl)cc3)n2)cc1	CHOP inh 80.8
Cc1cccc(-c2noc(CCC(=O)NCc3ccccc3)n2)c1	none
CCOc1cc(-c2c(C#N)c(N)nc3c2CCc2ccccc2-3)ccc1O	CHOP inh 78.0
CC(C)C1N(S(=O)(=O)c2ccccc2)CCN1S(=O)(=O)c1ccccc1	CHOP inh 76
COc1ccc(/C=N/NC(=O)Cc2csc(Nc3cccc(C(F)(F)F)c3)n2)c(OC)c1	CHOP inh 95
O=C(O)c1cccc(N/N=C/c2cccs2)c1	CHOP inh 84
N#Cc1nc(-c2ccccc2F)oc1NC1CCCCC1	CHOP inh 80.4
O=C(Nc1ccc(C(F)(F)F)cc1)c1cccnc1N1CCOCC1	none
O=C(Nc1ccc(N2CCN(c3ccc(O)cc3)CC2)cc1)Oc1ccccc1	none
Cc1cc(C)nc(N/N=C/C2=C(O)CC(c3ccc(F)cc3)CC2=O)n1 (centres undefined)	CHOP inh 74.9
CCCCC1=CC2=C(c3ccco3)C(=O)C(C)(OC(=O)c3ccc(OC)cc3)C(=O)C2=CN1CCc1ccccn1 (centres undefined)	none
CN1C[C@@H](CO)O[C@@H](n2cnc3c(N4CCOCC4)ncnc32)C1	none (no result: CHOP inh, UPR XBP1 act, CHOP UPR activ)

Assay outcomes: PubChem BioAssay, several laboratories
